System: U2OS
Experiment: Multiplex assay against U2OS
Assay type: toxicity, cell-based
Conditions: human
Outline: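 Imaging took place on a CQ1 microscope at 37°C and 5% CO2 once compound had been added to live cells stained at seeding with Hoechst33342, BioTracker Green Microtubule Cytoskeleton Dye, MitoTracker Red and Annexin V Alexa Fluor 680. CellPathfinder machine-learning gating classed cells as Hoechst high-intensity objects or normal cells, classed normal cells as having healthy, pyknosed or fragmented nuclei, and classed pyknosed cells as mitotic or apoptotic. Tubulin, mitochondrial-mass and membrane-permeability phenotypes are per cents of the healthy-nucleus cells.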

[1] = 12 h, 1 µM, compound concentration 1 uM, replicate 1
[2] = 12 h, 1 µM, compound concentration 1 uM, replicate 2
[3] = 12 h, 10 µM, compound concentration 10 uM, replicate 1
[4] = 12 h, 10 µM, compound concentration 10 uM, replicate 2
[5] = 24 h, 1 µM, compound concentration 1 uM, replicate 1
[6] = 24 h, 1 µM, compound concentration 1 uM, replicate 2
[7] = 24 h, 10 µM, compound concentration 10 uM, replicate 1
[8] = 24 h, 10 µM, compound concentration 10 uM, replicate 2
[9] = 48 h, 1 µM, compound concentration 1 uM, replicate 1
[10] = 48 h, 1 µM, compound concentration 1 uM, replicate 2
[11] = 48 h, 10 µM, compound concentration 10 uM, replicate 1
[12] = 48 h, 10 µM, compound concentration 10 uM, replicate 2

O=C1N/C(=N/c2ccccc2F)S/C1=C\c1ccc(C(=O)O)cc1
Population Apoptotic (%) [1]: 33% | Population Fragmented Nuclei (%) [1]: 8% | Population Healthy Nuclei (%) [1]: 85% | Population Hoechst High Intensity Objects (%) [1]: 9% | Population Membrane Permeable-Phenotype (%) [1]: 6% | Population Mitochondria Different-Phenotype (%) [1]: 10% | Population Mitotic Cells (%) [1]: 66% | Population Normal (%) [1]: 90% | Population Pyknosed Nuclei (%) [1]: 5% | Population Tubulin-Different-Phenotype (%) [1]: 7% | Total Cell Count [1]: 130 | Population Apoptotic (%) [2]: 0% | Population Fragmented Nuclei (%) [2]: 3% | Population Healthy Nuclei (%) [2]: 92% | Population Hoechst High Intensity Objects (%) [2]: 8% | Population Mitochondria Different-Phenotype (%) [2]: 16% | Population Mitotic Cells (%) [2]: 100% | Population Normal (%) [2]: 91% | Population Pyknosed Nuclei (%) [2]: 3% | Population Tubulin-Different-Phenotype (%) [2]: 24% | Total Cell Count [2]: 66 | Population Apoptotic (%) [3]: 25% | Population Fragmented Nuclei (%) [3]: 8% | Population Healthy Nuclei (%) [3]: 82% | Population Hoechst High Intensity Objects (%) [3]: 5% | Population Membrane Permeable-Phenotype (%) [3]: 6% | Population Mitochondria Different-Phenotype (%) [3]: 15% | Population Mitotic Cells (%) [3]: 75% | Population Normal (%) [3]: 94% | Population Pyknosed Nuclei (%) [3]: 8% | Population Tubulin-Different-Phenotype (%) [3]: 8% | Total Cell Count [3]: 175 | Population Apoptotic (%) [4]: 44% | Population Fragmented Nuclei (%) [4]: 4% | Population Healthy Nuclei (%) [4]: 81% | Population Hoechst High Intensity Objects (%) [4]: 8% | Population Membrane Permeable-Phenotype (%) [4]: 1% | Population Mitochondria Different-Phenotype (%) [4]: 9% | Population Mitotic Cells (%) [4]: 55% | Population Normal (%) [4]: 91% | Population Pyknosed Nuclei (%) [4]: 14% | Population Tubulin-Different-Phenotype (%) [4]: 9% | Total Cell Count [4]: 59 | Population Apoptotic (%) [5]: 33% | Population Fragmented Nuclei (%) [5]: 9% | Population Healthy Nuclei (%) [5]: 81% | Population Membrane Permeable-Phenotype (%) [5]: 4% | Population Mitochondria Different-Phenotype (%) [5]: 6% | Population Mitotic Cells (%) [5]: 66% | Population Pyknosed Nuclei (%) [5]: 8% | Population Tubulin-Different-Phenotype (%) [5]: 4% | Total Cell Count [5]: 131 | Population Apoptotic (%) [6]: 0% | Population Fragmented Nuclei (%) [6]: 7% | Population Healthy Nuclei (%) [6]: 85% | Population Hoechst High Intensity Objects (%) [6]: 5% | Population Membrane Permeable-Phenotype (%) [6]: 5% | Population Mitochondria Different-Phenotype (%) [6]: 10% | Population Mitotic Cells (%) [6]: 100% | Population Normal (%) [6]: 94% | Population Pyknosed Nuclei (%) [6]: 7% | Population Tubulin-Different-Phenotype (%) [6]: 23% | Total Cell Count [6]: 69 | Population Apoptotic (%) [7]: 20% | Population Fragmented Nuclei (%) [7]: 6% | Population Healthy Nuclei (%) [7]: 85% | Population Hoechst High Intensity Objects (%) [7]: 3% | Population Membrane Permeable-Phenotype (%) [7]: 4% | Population Mitochondria Different-Phenotype (%) [7]: 10% | Population Mitotic Cells (%) [7]: 80% | Population Normal (%) [7]: 96% | Population Pyknosed Nuclei (%) [7]: 8% | Population Tubulin-Different-Phenotype (%) [7]: 5% | Total Cell Count [7]: 234 | Population Apoptotic (%) [8]: 60% | Population Fragmented Nuclei (%) [8]: 5% | Population Healthy Nuclei (%) [8]: 88% | Population Hoechst High Intensity Objects (%) [8]: 5% | Population Membrane Permeable-Phenotype (%) [8]: 2% | Population Mitochondria Different-Phenotype (%) [8]: 6% | Population Mitotic Cells (%) [8]: 40% | Population Normal (%) [8]: 94% | Population Pyknosed Nuclei (%) [8]: 5% | Population Tubulin-Different-Phenotype (%) [8]: 16% | Total Cell Count [8]: 73 | Population Apoptotic (%) [9]: 27% | Population Healthy Nuclei (%) [9]: 86% | Population Hoechst High Intensity Objects (%) [9]: 1% | Population Membrane Permeable-Phenotype (%) [9]: 1% | Population Mitochondria Different-Phenotype (%) [9]: 14% | Population Mitotic Cells (%) [9]: 72% | Population Normal (%) [9]: 98% | Population Pyknosed Nuclei (%) [9]: 6% | Population Tubulin-Different-Phenotype (%) [9]: 6% | Total Cell Count [9]: 134 | Population Apoptotic (%) [10]: 0% | Population Fragmented Nuclei (%) [10]: 6% | Population Healthy Nuclei (%) [10]: 92% | Population Hoechst High Intensity Objects (%) [10]: 5% | Population Membrane Permeable-Phenotype (%) [10]: 7% | Population Mitochondria Different-Phenotype (%) [10]: 16% | Population Mitotic Cells (%) [10]: 100% | Population Normal (%) [10]: 94% | Population Pyknosed Nuclei (%) [10]: 1% | Population Tubulin-Different-Phenotype (%) [10]: 23% | Total Cell Count [10]: 76 | Population Apoptotic (%) [11]: 21% | Population Healthy Nuclei (%) [11]: 90% | Population Membrane Permeable-Phenotype (%) [11]: 2% | Population Mitochondria Different-Phenotype (%) [11]: 14% | Population Mitotic Cells (%) [11]: 78% | Population Pyknosed Nuclei (%) [11]: 5% | Population Tubulin-Different-Phenotype (%) [11]: 5% | Total Cell Count [11]: 338 | Population Apoptotic (%) [12]: 22% | Population Fragmented Nuclei (%) [12]: 4% | Population Healthy Nuclei (%) [12]: 83% | Population Hoechst High Intensity Objects (%) [12]: 2% | Population Membrane Permeable-Phenotype (%) [12]: 6% | Population Mitochondria Different-Phenotype (%) [12]: 9% | Population Mitotic Cells (%) [12]: 77% | Population Normal (%) [12]: 97% | Population Pyknosed Nuclei (%) [12]: 12% | Population Tubulin-Different-Phenotype (%) [12]: 22% | Total Cell Count [12]: 105
